The source made the active and inactive calls. Unless noted, no cut-off for these calls is given here.
Legend:
[1] = Half life in human liver cytoplasm; assay type: ADME, subcellular
Homo sapiens = organism: Homo sapiens; experiment: Inhibition of LDH in human A673 cells assessed as decrease in extracellular acidification rate at 0.5 to 5 uM preincubated for 1 hr followed by subsequent injections of glucose/oligomycin at 48 mins by seahorse XF GST based assay; assay type: cell-based; conditions: dose microM 0.5-5, time 108.0 min
Outline: (§1)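 A673 cells in DMEM with 10% FBS were plated 24 h ahead, then switched to Seahorse basic DMEM with 2 mM glutamine, pH 7.4, and held 1 h at 37 °C without CO2. ECAR was recorded after inhibitor injection at increasing concentrations. At 48 min, glucose (10 mM final), oligomycin (1 μg/mL final) and 2-DG (50 mM final) were injected in sequence.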

[2] = Metabolic stability in rat hepatocytes; assay type: ADME, cell-based, Hepatocyte
[3] = target: T1, L-lactate dehydrogenase A chain (Homo sapiens, UniProt P00338); experiment: Inhibition of recombinant human LDHA using sodium pyruvate as substrate preincubated for 5 mins followed by diaphorase/resazurin addition and measured after 20 mins by fluorescence based assay
[4] = In vivo inhibition of LDH in human A673 cells xenografted athymic nude CrTac:NCr-Foxn1nu mouse assessed as reduction in tumor LDH activity at 50 mg/kg, iv after 6 hrs by UV-VIS spectrometric method relative to control; assay type: functional
Outline: (§2)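 Female athymic nude mice carried SQ A673 flank xenografts (2 million cells) and received a single IV dose of 50 mg/kg in PBS-based vehicle. Four mice per time point were sacrificed at 1, 3, 6 and 24 h. Frozen tumor (10–50 mg) was pulverized and lysed in PBS pH 7.4 with 0.1% Triton X-100 on ice for 1 h. Cleared lysate (10–20 μg) was assayed with 10 mM pyruvate and 0.3 mM final NADH, reading NADH oxidation at 340 nm at 37 °C.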

[5] = target: T1, L-lactate dehydrogenase A chain; experiment: Inhibition of LDHA in human MIA PaCa-2 cells assessed as decrease in lactate production incubated for 2 hrs by lactate oxidase-coupled fluorescence based assay; assay type: cell-based
A673 = experiment: Cytotoxicity against human A673 cells assessed as reduction in cell viability after 48 hrs by CellTiter-Glo assay; assay type: functional, cell-based; conditions: A673, 48 h
[6] = target: L-lactate dehydrogenase B chain (Homo sapiens) (UniProt P07195); experiment: Inhibition of recombinant human LDHB using sodium pyruvate as substrate preincubated for 5 mins followed by diaphorase/resazurin addition and measured after 20 mins by fluorescence based assay
Sequence of L-lactate dehydrogenase B chain (Homo sapiens) (P07195 2-334 limits assumed): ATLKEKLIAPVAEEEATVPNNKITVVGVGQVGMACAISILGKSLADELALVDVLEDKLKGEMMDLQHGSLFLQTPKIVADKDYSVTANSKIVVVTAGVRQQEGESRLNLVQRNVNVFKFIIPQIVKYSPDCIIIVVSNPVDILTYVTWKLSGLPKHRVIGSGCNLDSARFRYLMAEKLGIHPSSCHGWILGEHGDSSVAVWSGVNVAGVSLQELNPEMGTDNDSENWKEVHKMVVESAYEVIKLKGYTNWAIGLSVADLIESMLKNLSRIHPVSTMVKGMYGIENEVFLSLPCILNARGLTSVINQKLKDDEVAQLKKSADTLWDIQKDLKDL

[7] = Metabolic stability in mouse hepatocytes; assay type: ADME, cell-based, Hepatocyte
Outline: (§3)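 Time-course stability in human or mouse liver microsomes, or mouse hepatocytes, in the presence of NADPH and UDPGA. Parent compound was monitored at five time points to derive T1/2.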

[8] = Half life in mouse plasma; assay type: ADME, cell-free
Outline: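 Stability in mouse plasma was followed at five time points, with T1/2 derived from parent remaining.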

[9] = Half life in human liver microsomes at 1 uM in presence of NADPH by LC-MS/MS; assay type: ADME, Microsome; outline: as §3
[10] = Half life in mouse liver microsomes at 1 uM in presence of NADPH by LC-MS/MS; assay type: ADME, Microsome; outline: as §3
[11] = Half life in rat liver cytoplasm; assay type: ADME, subcellular
[12] = Half life in mouse liver cytoplasm; assay type: ADME, subcellular
Mus musculus = experiment: In vivo inhibition of LDH in human A673 cells xenografted athymic nude CrTac:NCr-Foxn1nu mouse assessed as reduction in tumor LDH activity at 50 mg/kg, iv after 1 hr by NADH-based UV-VIS spectrometric method relative to control; assay type: functional, organism-based; outline: as §2
MIA PaCa-2 = experiment: Cytotoxicity against human MIA PaCa-2 cells assessed as reduction in cell viability after 48 hrs by CellTiter-Glo assay; assay type: functional, cell-based; conditions: MIA PaCa-2, 48 h
[13] = Volume of distribution at steady state in CD-1 mouse at 10 mg/kg, iv and measured up to 24 hrs by LC/MS-MS analysis; assay type: ADME, organism-based; conditions: in vivo
Outline: (§4)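 Male CD1 mice, about 6–8 weeks old and 20–30 g, received 10 mg/kg IV in 0.1 M NaOH in PBS adjusted to pH 7–8.5, made fresh on the day of dosing. Three mice per cohort. Blood was taken from the dorsal metatarsal vein at 5, 15, 30 min and 1, 2, 4, 8, 12, 24 h into heparin tubes. Plasma was spun at 4 °C, stored at –75 °C and analysed by LC–MS/MS. For IV dosing Cmax = C0.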

[14] = Metabolic stability in dog hepatocytes; assay type: ADME, cell-based, Canis lupus familiaris, Hepatocyte
[15] = target: Voltage-gated inwardly rectifying potassium channel KCNH2 (Homo sapiens, UniProt Q12809); experiment: Inhibition of human ERG by patch clamp method; conditions: dose >10 µM
Sequence of Voltage-gated inwardly rectifying potassium channel KCNH2 (Q12809 whole entry): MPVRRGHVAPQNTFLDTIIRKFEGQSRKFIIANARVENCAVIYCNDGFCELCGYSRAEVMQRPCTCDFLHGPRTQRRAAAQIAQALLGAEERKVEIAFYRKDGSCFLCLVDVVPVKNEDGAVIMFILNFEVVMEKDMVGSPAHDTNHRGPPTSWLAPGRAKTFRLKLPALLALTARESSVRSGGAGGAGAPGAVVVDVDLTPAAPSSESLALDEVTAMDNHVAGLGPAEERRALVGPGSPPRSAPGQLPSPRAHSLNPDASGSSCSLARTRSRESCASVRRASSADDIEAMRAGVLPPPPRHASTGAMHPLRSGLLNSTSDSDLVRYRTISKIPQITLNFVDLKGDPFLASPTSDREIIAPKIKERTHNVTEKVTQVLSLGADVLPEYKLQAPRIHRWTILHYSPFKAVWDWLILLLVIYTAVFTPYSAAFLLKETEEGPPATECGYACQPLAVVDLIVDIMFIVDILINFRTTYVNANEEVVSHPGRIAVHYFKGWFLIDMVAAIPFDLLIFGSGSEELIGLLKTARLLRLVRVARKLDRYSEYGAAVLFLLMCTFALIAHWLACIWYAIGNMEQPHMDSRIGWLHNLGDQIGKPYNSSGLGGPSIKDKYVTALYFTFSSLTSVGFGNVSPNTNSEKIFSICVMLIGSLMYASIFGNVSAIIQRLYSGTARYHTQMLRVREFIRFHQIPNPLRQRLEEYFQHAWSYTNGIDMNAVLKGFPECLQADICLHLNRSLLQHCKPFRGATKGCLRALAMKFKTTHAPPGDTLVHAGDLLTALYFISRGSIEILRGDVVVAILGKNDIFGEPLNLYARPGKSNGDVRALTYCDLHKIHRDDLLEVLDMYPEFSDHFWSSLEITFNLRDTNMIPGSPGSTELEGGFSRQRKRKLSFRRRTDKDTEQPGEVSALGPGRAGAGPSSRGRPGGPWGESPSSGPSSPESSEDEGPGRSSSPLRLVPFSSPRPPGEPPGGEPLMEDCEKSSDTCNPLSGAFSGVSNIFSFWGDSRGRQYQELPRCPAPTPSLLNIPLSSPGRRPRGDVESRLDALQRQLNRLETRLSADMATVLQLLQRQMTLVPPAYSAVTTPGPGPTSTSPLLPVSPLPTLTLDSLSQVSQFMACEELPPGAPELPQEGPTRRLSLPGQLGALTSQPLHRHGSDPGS

[16] = Protein binding in mouse plasma assessed as free fraction; assay type: ADME, cell-free
[17] = target: T1, L-lactate dehydrogenase A chain; experiment: Binding affinity to human His-tagged LDHA by SPR analysis
Outline: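 SPR on a Mass-1 instrument gave K_D and k_off. Residence time τ was calculated as 1/k_off (s⁻¹).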

[18] = Permeability of compound at pH 7.4 […] incubated for 1 hr by PAMPA-BBB assay; assay type: ADME; conditions: pH 7.4, 1 h
Outline: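 Double-sink PAMPA with 10% porcine brain lipid extract in phospholipid/alkane membrane. 10 mM DMSO stocks were diluted to 0.05 mM at pH 7.4 and stirred 1 h at room temperature. Donor and acceptor were quantified by UV against reference and blank. Results in 10⁻⁶ cm/s.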

[19] = Permeability of compound at pH 7.4 incubated for 30 mins by PAMPA; assay type: ADME; conditions: pH 7.4, 0.5 h
Outline: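 Stirred double-sink PAMPA with GI-tract lipid/dodecane membrane, pH 7.4 on both sides. Compound was diluted from 10 mM DMSO stock to 0.05 mM (0.5% DMSO final), with 30 min permeation at room temperature. Donor and acceptor were read by UV. Results in 10⁻⁶ cm/s.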

Cytochrome P450 = experiment: Induction of CYP450 (unknown origin) at 10 uM; assay type: ADME, protein assay; conditions: human
[20] = Terminal half life in CD-1 mouse at 10 mg/kg, iv and measured up to 24 hrs by LC/MS-MS analysis; assay type: ADME, organism-based; conditions: in vivo; outline: as §4
[21] = Kinetic aqueous solubility of the compound in pH 7.4 PBS buffer at 150 uM measured after 6 hrs by shake flask method; assay type: physicochemical; conditions: read-out: Kinetic_solubility
Outline: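 μSOL kinetic solubility. 10 mM DMSO stocks were diluted with 1-propanol cosolvent to 150 μM final in aqueous pH 7.4 and equilibrated 6 h at room temperature. After filtration, filtrate concentration was read by UV absorbance against a 17 μM reference.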

[22] = AUClast in CD-1 mouse at 10 mg/kg, iv and measured up to 24 hrs by LC/MS-MS analysis; assay type: ADME, organism-based; set-up: route intravenous, dose 10 mg/kg, time <=24; conditions: in vivo; outline: as §4
Sus scrofa = organism: Sus scrofa; experiment: Inhibition of porcine heart MDH using malic acid as substrate preincubated for 10 mins followed by substrate addition and measured after 5 mins by resazurin based fluorescence based assay; conditions: time 15.0 min
[23] = Genotoxicity in Salmonella typhimurium by Ames test; assay type: toxicity; conditions: salmonella enterica subsp. enterica serovar typhimurium
[24] = Cmax in CD-1 mouse at 10 mg/kg, iv and measured up to 24 hrs by LC/MS-MS analysis; assay type: ADME, organism-based; set-up: route intravenous, dose 10 mg/kg, time <=24; conditions: in vivo; outline: as §4
[25] = target: T1, L-lactate dehydrogenase A chain; experiment: Inhibition of LDHA in human A673 cells assessed as decrease in extracellular acidification rate at 0.5 to 5 uM preincubated for 1 hr followed by glucose/oligomycin/2-DG addition at 48 mins by seahorse XF GST based assay; assay type: cell-based; conditions: dose microM 0.5-5, time 108.0 min; outline: as §1

| Compound | half-life [1] [h] | inhibition (Homo sapiens) | half-life [2] [h] | IC50 [3] [nM] | inhibition in vivo at 50 mg/kg [4] [%] | IC50 [5] [nM] | IC50 (A673) [nM] | inhibition [6] | half-life [7] [h] | t1/2 [8] [h] | half-life at 1 µM [9] [h] | half-life at 1 µM [10] [h] | half-life [11] [h] | half-life [12] [h] | inhibition (Mus musculus) | IC50 (MIA PaCa-2) [nM] | Vdss [13] [L/kg] | half-life [14] [h] | INH [15] [µM] | Fu [16] [%] | also measured |
| --- | --- | --- | --- | --- | --- | --- | --- | --- | --- | --- | --- | --- | --- | --- | --- | --- | --- | --- | --- | --- | --- |
| Cc1ccc(C#Cc2cc(-c3nn(-c4nc(C(=O)O)cs4)c(CC4CC4)c3Cc3ccc(S(N)(=O)=O)c(F)c3)ccc2F)s1 | > 2 | inactive | > 2.5 | 57 | 60 | 403 | 119 | Active | > 2.5 | > 4 | > 2 | > 2 | > 2 | > 2 | Active | 257 | 1.79 | > 2.5 | > 10 | 0.7 | Kd [17]: 0.0667 nM; permeability [18]: 16 10^-6 cm/s; permeability [19]: 10.4 10^-6 cm/s; Activity (Cytochrome P450): Not Active; beta t1/2 [20]: 5.2 h; solubility kinetic at 6 h, 150 µM [21]: > 70 µg/mL; AUClast [22]: 10570 ng·h/mL; inhibition (Sus scrofa): inactive; Activity [23]: Non-Toxic; Cmax [24]: 41800 ng/mL; inhibition [25]: Active |
| Cc1ccc(C#Cc2cccc(-c3nn(-c4nc(C(=O)O)cs4)c(CC4CC4)c3Cc3ccc(S(N)(=O)=O)c(F)c3)c2)s1 | > 2 | inactive | > 2.5 | 40 | 80 | 367 | 105 | Active | > 2.5 | > 4 | > 2 | > 2 | > 2 | > 2 | Active | 347 | 1.7 | > 2.5 | > 10 | 4.4 | Kd [17]: 0.0634 nM; permeability [18]: 9.6 10^-6 cm/s; permeability [19]: 2.2 10^-6 cm/s; Activity (Cytochrome P450): Not Active; beta t1/2 [20]: 5.3 h; solubility kinetic at 6 h, 150 µM [21]: > 70 µg/mL; AUClast [22]: 16530 ng·h/mL; inhibition (Sus scrofa): inactive; Activity [23]: Non-Toxic; Cmax [24]: 33800 ng/mL; inhibition [25]: Active |
